The values below come from ChEMBL document CHEMBL2311495, “Pyrazolo[1,5-c]quinazoline derivatives and their simplified analogues as adenosine receptor antagonists: synthesis, structure-affinity relationships and molecular modeling studies” (Bioorg Med Chem, 2013).

The structures appear in SMILES notation.

Test [1] deals with T1, Adenosine receptor A2b (Homo sapiens) (UniProt P29275).
T1 sequence (whole entry): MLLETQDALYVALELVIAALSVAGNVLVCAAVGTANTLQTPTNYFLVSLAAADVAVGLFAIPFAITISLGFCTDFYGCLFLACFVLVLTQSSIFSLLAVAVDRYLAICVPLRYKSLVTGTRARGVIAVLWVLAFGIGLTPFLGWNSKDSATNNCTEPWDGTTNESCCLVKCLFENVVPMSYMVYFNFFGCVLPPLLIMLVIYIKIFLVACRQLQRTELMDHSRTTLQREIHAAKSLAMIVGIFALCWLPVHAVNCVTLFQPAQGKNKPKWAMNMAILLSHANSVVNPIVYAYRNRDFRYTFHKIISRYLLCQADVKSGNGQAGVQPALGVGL
Description: Antagonist activity at human adenosine A2b receptor transfected in CHO cells assessed as inhibition of NECA-induced cAMP accumulation at 1 uM by scintillation counting. The format is functional, cell-based. The method, boiled down:
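CHO cells stably expressing hA2B (1 × 10⁶/assay), pre-incubated 10 min at 37 °C, pH 7.4, with adenosine deaminase 2 IU/ml and Ro 20-1724 as PDE inhibitor. Stimulated by 200 nM NECA, compounds tested at 1 µM, result given as percent inhibition. Stopped with cold 6% TCA, ether-extracted, cAMP measured by [³H]cAMP competition with beef adrenal binding protein.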
(cAMP levels reflect the balance of adenylyl cyclase and phosphodiesterase activity.)

Test [2] deals with T2, Adenosine receptor A3 (Homo sapiens) (UniProt P0DMS8).
T2 sequence (whole entry): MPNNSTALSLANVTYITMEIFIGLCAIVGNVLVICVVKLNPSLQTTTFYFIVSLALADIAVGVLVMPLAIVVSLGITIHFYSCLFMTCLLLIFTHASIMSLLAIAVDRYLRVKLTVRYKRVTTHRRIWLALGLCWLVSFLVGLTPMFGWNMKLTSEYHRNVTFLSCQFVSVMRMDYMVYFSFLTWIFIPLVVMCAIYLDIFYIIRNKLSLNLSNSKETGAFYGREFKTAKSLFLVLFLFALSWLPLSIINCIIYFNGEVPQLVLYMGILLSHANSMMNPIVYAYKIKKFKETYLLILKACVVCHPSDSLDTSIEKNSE
Description: Displacement of [125I]AB-MECA from human adenosine A3 receptor expressed in CHO cells at 1 uM by scintillation counting. Type of test: cell-based. Put shortly: (§1)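 hA3 CHO membranes (50 µg protein) incubated with 0.5 nM [¹²⁵I]AB-MECA in 50 mM Tris-HCl, 10 mM MgCl₂, 1 mM EDTA, pH 7.4, for 120 min at 4 °C. Six to eight ligand concentrations, or single 1 µM for % inhibition. Nonspecific binding defined with 1 µM AB-MECA. Filtration on GF/B, counting. Ki by Cheng–Prusoff, mean ± SEM of four duplicate assays.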
(In general: Loss of bound radioactivity is the signal in a displacement assay; it reports binding, not function.)

Test [3] concerns the target T3, Adenosine receptor A2a (Homo sapiens, UniProt P29274). Description: Displacement of [3H]ZM241385 from human adenosine A2a receptor expressed in CHO cells at 1 uM by scintillation counting. The format is cell-based. Put shortly: (§2)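 Membranes of CHO cells expressing hA2A (50 µg protein) incubated with 1 nM [³H]ZM241385 in 50 mM Tris-HCl, 10 mM MgCl₂, pH 7.4, 60 min at 4 °C. Six to eight antagonist concentrations, or 1 µM for percent inhibition. Filtration and counting. Ki by Cheng–Prusoff from IC50, mean ± SEM of four duplicate experiments.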

The target in test [4] is T4, Adenosine receptor A1 (Homo sapiens) (UniProt P30542).
T4 sequence (whole entry): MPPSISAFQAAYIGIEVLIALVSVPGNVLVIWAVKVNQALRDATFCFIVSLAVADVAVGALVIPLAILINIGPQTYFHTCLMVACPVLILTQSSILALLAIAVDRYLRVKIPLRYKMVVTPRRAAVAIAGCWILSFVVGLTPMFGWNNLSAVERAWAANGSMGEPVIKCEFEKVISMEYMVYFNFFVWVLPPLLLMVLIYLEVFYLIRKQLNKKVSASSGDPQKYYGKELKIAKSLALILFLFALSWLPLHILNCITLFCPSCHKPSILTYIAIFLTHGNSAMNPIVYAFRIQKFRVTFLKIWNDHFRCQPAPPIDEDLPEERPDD
The test can be described thus: Displacement of [3H]DPCPX from human adenosine A1 receptor expressed in CHO cells at 1 uM by scintillation counting. The format is cell-based. Put shortly:
(§3)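 hA1 CHO membranes (50 µg protein) incubated with 1 nM [³H]DPCPX in 50 mM Tris-HCl pH 7.4 for 120 min at 25 °C. Six to eight antagonist concentrations, or 1 µM for % inhibition. Nonspecific binding taken with 1 µM DPCPX. Bound ligand filtered and counted. Ki from IC50 via Cheng–Prusoff, four separate assays in duplicate.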

Test [5] concerns the target T5, Adenosine receptor A3 (Homo sapiens, UniProt P0DMS8).
T5 sequence (P0DMS8 whole entry): T2 sequence (whole entry)
Description: Displacement of [125I]AB-MECA from human adenosine A3 receptor expressed in CHO cells by scintillation counting. Type of test: cell-based. Put shortly: as §1

Test [6] deals with T5, Adenosine receptor A3. The test can be described thus: Activity at human adenosine A3 receptor transfected in CHO cells assessed as Cl-IB-MECA-inhibited cAMP accumulation by scintillation counting. The format is functional, cell-based. The method, boiled down:
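hA3-transfected CHO cells (1 × 10⁶/assay), trypsinised, pre-incubated 10 min at 37 °C in buffered salt/glucose medium pH 7.4 with adenosine deaminase 2 IU/ml and Ro 20-1724. cAMP response inhibited by 100 nM Cl-IB-MECA. Stopped with cold 6% TCA, ether-extracted, cAMP read by [³H]cAMP competition binding to beef adrenal binding protein. IC50 as mean ± SEM of four experiments.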

The target of test [7] is T3, Adenosine receptor A2a. Description: Displacement of [3H]ZM241385 from human adenosine A2a receptor expressed in CHO cells by scintillation counting. The format is cell-based. The method, boiled down:
as §2

Test [8] has as its target T6, Adenosine receptor A2b (Homo sapiens, UniProt P29275).
T6 sequence (P29275 whole entry): T1 sequence (whole entry)
The test can be described thus: Antagonist activity at human adenosine A2b receptor transfected in CHO cells assessed as inhibition of NECA-induced cAMP accumulation by scintillation counting. Type of test: functional, cell-based.

Test [9] addresses T7, Adenosine receptor A1 (Homo sapiens, UniProt P30542).
T7 sequence (P30542 whole entry): T4 sequence (whole entry)
The test can be described thus: Displacement of [3H]DPCPX from human adenosine A1 receptor expressed in CHO cells by scintillation counting. The format is cell-based. The method, boiled down:
as §3

T3 sequence (P29274 whole entry): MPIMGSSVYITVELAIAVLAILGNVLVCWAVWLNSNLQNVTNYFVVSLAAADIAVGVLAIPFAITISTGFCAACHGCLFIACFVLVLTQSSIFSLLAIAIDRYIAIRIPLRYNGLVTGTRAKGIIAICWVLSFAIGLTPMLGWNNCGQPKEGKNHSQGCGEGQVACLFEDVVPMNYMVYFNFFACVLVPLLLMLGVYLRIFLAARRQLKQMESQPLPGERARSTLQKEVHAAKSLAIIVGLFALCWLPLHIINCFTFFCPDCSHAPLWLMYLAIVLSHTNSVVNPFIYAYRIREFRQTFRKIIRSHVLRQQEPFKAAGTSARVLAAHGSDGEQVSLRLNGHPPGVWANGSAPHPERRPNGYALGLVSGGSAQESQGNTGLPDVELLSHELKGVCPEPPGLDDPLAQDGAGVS

In general, inhibition refers to the share of the control response that was lost under treatment. In the case of `Nc1nc2ccccc2c2cc(-c3cccs3)nn12`, the inhibition in [1] turned out to be 3%; in [2], 18%; in [3] it was 20%; in test [4], 44%.
With `O=C(OCc1ccccc1)c1cc2c3ccccc3[nH]c(=O)n2n1`, the inhibition was 2% in test [1], 1% in test [2], 4% in test [3] and 3% in test [4].
By Ki is commonly meant a measure of affinity in units of concentration, obtained from inhibition or displacement. `COc1ccc(-c2cc(-c3ccccc3N)n[nH]2)cc1` yielded a Ki in test [5] of 0.48 µM.
As to `COC(=O)c1cc2c3ccccc3[nH]c(=O)n2n1`, the Ki in test [5] was 0.44 µM.
For the compound `CCOC(=O)c1cc2c3ccccc3nc(O)n2n1`, the results for the inhibition in test [1], in test [3] and in test [4] were 3%, 5% and 3%, respectively.
As usually defined, the IC50 is the midpoint of a concentration-inhibition curve. `Oc1nc2ccccc2c2cc(-c3ccc(Cl)cc3)nn12`: the inhibition in test [1] was 3%; in test [3], 1%; in test [4], 6%. Also, the Ki in test [5] turned out to be 0.023 µM. In test [6], the IC50 amounted to 0.082 µM.
`Nc1ccccc1-c1cc(-c2cccs2)[nH]n1` yielded a Ki in test [5] of 0.6 µM.
Regarding `O=C(Nc1nc2ccccc2c2cc(-c3ccccc3)nn12)c1ccccc1`, the inhibition amounted to 4% in test [1], 1% in test [3] and 1% in [4]. Also, in [5], the Ki is 0.52 µM.
`Nc1ccccc1-c1cc(-c2ccco2)n[nH]1`: the inhibition in test [1] was 1%; in [2] it was 1%; in [3] it was 6%; in test [4], 4%.
In turn, `CCOC(=O)c1cc2c3ccccc3[nH]c(=O)n2n1` registered a Ki in test [5] of 0.315 µM.
For the compound `O=C(NCc1ccccc1)c1cc2c3ccccc3[nH]c(=O)n2n1`, the inhibition in test [1] amounted to 1%; in test [2] it was 25%; in [3] it was 5%; in [4], 2%.
Consider `COC(=O)c1cc2c3ccccc3nc(O)n2n1`, for which the figures for the inhibition in [1], in test [3] and in [4] were 6%, 3% and 1%, respectively.
In the case of `Nc1ccccc1-c1cc(-c2ccccc2)n[nH]1`, the inhibition stood at 2% in test [1], 1% in [3] and 9% in test [4]. Further, the Ki in test [5] turned out to be 0.68 µM.
With `Oc1nc2ccccc2c2cc(-c3ccco3)nn12`, the figures for the inhibition in test [1], in test [3] and in test [4] were 3%, 1% and 5%, respectively. This compound displayed a Ki in test [5] of 0.08 µM. Further, in [6], the IC50 was 0.138 µM.
As for `Cc1ccc(-c2cc3c4ccccc4nc(O)n3n2)cc1`, the inhibition worked out at 2% in test [1], 12% in [3] and 1% in [4]. In addition, the Ki in test [5] was 0.025 µM. In addition, the half-maximal inhibitory concentration (IC50) in test [6] came out at 0.088 µM.
With `Nc1nc2ccccc2c2cc(-c3ccco3)nn12`, the figures for the Ki in test [7] and in test [9] were 0.08 µM and 0.035 µM, respectively. For the same compound, the IC50 in test [8] was found to be 0.12 µM. Also, in [2], the inhibition was found to be 35%.
Take `Oc1nc2ccccc2c2cc(-c3ccccn3)nn12`: the values for the inhibition in test [1], in test [3] and in test [4] were 2%, 1% and 4%, respectively. The Ki in test [5] was determined as 0.252 µM.
For `CCOC(=O)c1nn2c(=O)[nH]c3ccccc3c2c1C(=O)OCC`, in that order: 5%, 1%, 12% and 0.101 µM.
`Oc1ccccc1-c1cc(-c2ccccc2)[nH]n1`: the inhibition in test [1] is 4%; in test [2], 7%; in test [3], 1%; in test [4], 13%.
For `Oc1nc2ccccc2c2cc(-c3ccccc3)nn12`, in that order: 4%, 28%, 1% and 12%.
For `CC(C)OC(=O)c1cc2c3ccccc3nc(O)n2n1`, the inhibition in test [1] was 4%; in test [3], 1%; in test [4], 1%. Moreover, in test [5], the Ki was 0.45 µM.
As to `CCOC(=O)c1ccccc1-c1cc(-c2cccs2)n[nH]1`, the inhibition in test [1] came to 2%; in [2], 23%; in test [3], 1%; in test [4], 3%.
As for `COc1ccc(-c2cc3c4ccccc4[nH]c(=O)n3n2)cc1`, the inhibition in [1] is 2%; in test [3] it was 1%; in test [4], 4%. The compound further yielded a Ki in test [5] of 0.1 µM. Further, in test [6], the IC50 is 0.324 µM.
The matching figures for `Oc1nc2ccccc2c2cc(-c3cccs3)nn12`: 6%, 20%, 7%, 0.04 µM and 0.263 µM.
For the compound `Nc1nc2ccccc2c2cc(-c3ccccc3)nn12`, the inhibition amounted to 3% in [1], 15% in [2], 5% in [3] and 1% in [4].
For `Nc1ccccc1-c1cc(-c2cccs2)n[nH]1`, the inhibition was 3% in test [1], 1% in test [3] and 2% in [4].
`COc1ccc(-c2cc3c4ccccc4nc(N)n3n2)cc1`: the inhibition in test [1] was 3%; in [2], 45%; in test [3], 15%; in test [4] it was 7%.
In the case of `Oc1ccccc1-c1n[nH]c(-c2ccccc2)n1`, the inhibition in [1] is 8%; in test [2], 39%; in test [3] it was 2%; in test [4] it was 47%.
With `Oc1nc2ccccc2c2cc(-c3ccccc3F)nn12`, the values for the inhibition in test [1], in test [3] and in test [4] were 1%, 11% and 1%, respectively. In [5], this compound had a Ki of 0.14 µM.
As for `COc1ccc(-c2cc(-c3ccccc3N)[nH]n2)cc1`, the inhibition in [1] was 5%; in test [3], 9%; in test [4] it was 2%.
